Experiments:
[1] = Cytotoxicity against human SW620 cells assessed as inhibition of cell proliferation at 10 uM incubated for 72 hrs by MTS assay; format: functional; settings: SW-620, 72 h
Method in brief: (§1)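 Single-concentration MTS screen at 10 μM. Cells in RPMI-1640 with 10% FBS, seeded at 4000 cells/well in triplicate, attached overnight, then exposed for 72 h at 37°C, 5% CO2. MTS for 4 h; absorbance 490 nm. Reported as % inhibition.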

[2] = Cytotoxicity against human MGC803 cells assessed as inhibition of cell proliferation at 10 uM incubated for 72 hrs by MTS assay; format: functional; settings: MGC-803, 72 h; method in brief: as §1
[3] = Cytotoxicity against human MGC803 cells assessed as inhibition of cell proliferation incubated for 72 hrs by MTS assay; format: functional, cell-based; settings: MGC-803, 72 h
Method in brief: (§2)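 Cells in RPMI-1640 with 10% heat-inactivated FBS at 37°C, 5% CO2. Seeded at 4000 cells/well in triplicate and attached overnight. Exposed to various concentrations for 72 h. MTS added for a further 4 h; absorbance at 490 nm. IC50 = concentration for 50% growth inhibition, as mean ± SEM of three independent tests.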

[4] = Cytotoxicity against human SGC7901 cells assessed as inhibition of cell proliferation incubated for 72 hrs by MTS assay; format: functional, cell-based; settings: SGC-7901, 72 h; method in brief: as §2
[5] = Cytotoxicity against human SW620 cells assessed as inhibition of cell proliferation incubated for 72 hrs by MTS assay; format: functional, cell-based; settings: SW-620, 72 h; method in brief: as §2
[6] = test system: CT26; assay: Cytotoxicity against mouse CT26 cells assessed as inhibition of cell proliferation incubated for 72 hrs by MTS assay; format: functional, cell-based; settings: CT26, 72 h; method in brief: as §2
[7] = test system: CT26; assay: Cytotoxicity against mouse CT26 cells at 10 uM assessed as inhibition of cell proliferation incubated for 72 hrs by MTS assay; format: functional; settings: CT26, 72 h; method in brief: as §1
[8] = Cytotoxicity against human SGC7901 cells assessed as inhibition of cell proliferation at 10 uM incubated for 72 hrs by MTS assay; format: functional; settings: SGC-7901, 72 h; method in brief: as §1
[9] = Cytotoxicity against human GES-1 cells assessed as inhibition of cell proliferation incubated for 72 hrs by MTS assay; format: functional, cell-based; settings: GES1, 72 h; method in brief: as §2

Structure (SMILES): COc1cc(/C=C2\CCC/C(=C\c3ccc(OCCCN4CCN(C)CC4)c(OC)c3)C2=O)ccc1OCCCN1CCN(C)CC1
- inhibition at 10 µM [1]: 86.7%
- inhibition at 10 µM [2]: 77.5%
- IC50 [3]: 1.94 µM
- IC50 [4]: 1.88 µM
- IC50 [5]: 1.04 µM
- IC50 [6]: 2.01 µM
- inhibition at 10 µM [7]: 109%
- inhibition at 10 µM [8]: 84.8%
- IC50 [9]: 3.27 µM

Structure (SMILES): COc1cc(/C=C2\CCC/C(=C\c3ccc(OCCCN4CCCCC4)c(OC)c3)C2=O)ccc1OCCCN1CCCCC1
- inhibition at 10 µM [1]: 86.9%
- inhibition at 10 µM [2]: 76.9%
- IC50 [3]: 2.92 µM
- IC50 [4]: 2.32 µM
- IC50 [5]: 2.49 µM
- IC50 [6]: 2.42 µM
- inhibition at 10 µM [7]: 93.2%
- inhibition at 10 µM [8]: 82.8%
- IC50 [9]: 6.35 µM

Structure (SMILES): COc1cc(/C=C/C(=O)/C=C/c2c(C)cc(C)cc2C)ccc1OCCCN1CCOCC1
- inhibition at 10 µM [1]: 83.6%
- inhibition at 10 µM [2]: 80.7%
- IC50 [3]: 8.46 µM
- IC50 [4]: 7.67 µM
- IC50 [5]: 3.38 µM
- IC50 [6]: 7.01 µM
- inhibition at 10 µM [7]: 89.6%
- inhibition at 10 µM [8]: 78.1%
- IC50 [9]: 8.06 µM

Structure (SMILES): COc1cc(/C=C/C(=O)/C=C/c2ccccc2Cl)ccc1OCCCN1CCOCC1
- inhibition at 10 µM [1]: 81.6%
- inhibition at 10 µM [2]: 38.5%
- inhibition at 10 µM [7]: 87.2%
- inhibition at 10 µM [8]: 75.3%

Structure (SMILES): COc1cc(/C=C2\CCC/C(=C\c3ccc(OCCBr)c(OC)c3)C2=O)ccc1OCCBr
- inhibition at 10 µM [1]: 66.3%
- inhibition at 10 µM [2]: 58.4%
- IC50 [3]: 7.72 µM
- IC50 [4]: 6.26 µM
- IC50 [5]: 6.26 µM
- IC50 [6]: 9.85 µM
- inhibition at 10 µM [7]: 77.3%
- inhibition at 10 µM [8]: 69.2%
- IC50 [9]: 3.56 µM

Structure (SMILES): COc1cc(/C=C/C(=O)/C=C/c2ccccc2C(F)(F)F)ccc1OCCCN1CCOCC1
- inhibition at 10 µM [1]: -3.21%
- inhibition at 10 µM [2]: -2.85%
- inhibition at 10 µM [7]: -24%
- inhibition at 10 µM [8]: 3.22%

Structure (SMILES): COc1ccc(/C=C2\CCC/C(=C\c3ccc(OCCCN4CCOCC4)c(OC)c3)C2=O)cc1OC
- inhibition at 10 µM [1]: 83.6%
- inhibition at 10 µM [2]: 89.8%
- IC50 [3]: 8.61 µM
- IC50 [4]: 2.87 µM
- IC50 [5]: 3.81 µM
- IC50 [6]: 2.99 µM
- inhibition at 10 µM [7]: 86.5%
- inhibition at 10 µM [8]: 86.4%
- IC50 [9]: 8.17 µM

Structure (SMILES): COc1ccccc1/C=C1\CCC/C(=C\c2ccc(OCCCN3CCOCC3)c(OC)c2)C1=O
- inhibition at 10 µM [1]: 22.9%
- inhibition at 10 µM [2]: 2.3%
- inhibition at 10 µM [7]: 31.6%
- inhibition at 10 µM [8]: -0.33%

Structure (SMILES): COc1cc(/C=C2\CC/C(=C\c3ccc(OCCCBr)c(OC)c3)C2=O)ccc1OCCCBr
- inhibition at 10 µM [1]: 27.4%
- inhibition at 10 µM [2]: 5.56%
- inhibition at 10 µM [7]: 71%
- inhibition at 10 µM [8]: 6.48%

Structure (SMILES): COc1ccc(/C=C/C(=O)/C=C/c2ccc(OCCCN3CCOCC3)c(OC)c2)c(F)c1
- inhibition at 10 µM [1]: 79.3%
- inhibition at 10 µM [2]: 3.64%
- inhibition at 10 µM [7]: 67.6%
- inhibition at 10 µM [8]: 51.6%

Structure (SMILES): COc1cc(/C=C2\CC/C(=C\c3ccc(OCCCN4CCOCC4)c(OC)c3)C2=O)ccc1OCCCN1CCOCC1
- inhibition at 10 µM [1]: 86%
- inhibition at 10 µM [2]: 83.9%
- IC50 [3]: 2.28 µM
- IC50 [4]: 1 µM
- IC50 [5]: 1.49 µM
- IC50 [6]: 0.39 µM
- inhibition at 10 µM [7]: 92.5%
- inhibition at 10 µM [8]: 86.1%
- IC50 [9]: > 30 µM

Structure (SMILES): COc1cc(/C=C2\CC/C(=C\c3ccc(OCCBr)c(OC)c3)C2=O)ccc1OCCBr
- inhibition at 10 µM [1]: 38.5%
- inhibition at 10 µM [2]: 8.38%
- inhibition at 10 µM [7]: 58.6%
- inhibition at 10 µM [8]: 20.4%

Structure (SMILES): COc1cc(/C=C/C(=O)/C=C/c2ccc(OCCCN3CCOCC3)c(OC)c2)ccc1OCCCN1CCOCC1
- inhibition at 10 µM [1]: 84%
- inhibition at 10 µM [2]: 44.5%
- inhibition at 10 µM [7]: 89.7%
- inhibition at 10 µM [8]: 67.5%

Structure (SMILES): O=C1/C(=C/c2ccc(OCCBr)cc2)CC/C1=C\c1ccc(OCCBr)cc1
- inhibition at 10 µM [1]: 78.5%
- inhibition at 10 µM [2]: 52%
- inhibition at 10 µM [7]: 88.1%
- inhibition at 10 µM [8]: 76%

Structure (SMILES): COc1cc(/C=C2\CC/C(=C\c3ccc(OCCCN4CCCCC4)c(OC)c3)C2=O)ccc1OCCCBr
- inhibition at 10 µM [1]: 84.5%
- inhibition at 10 µM [2]: 91.4%
- IC50 [3]: 7.31 µM
- IC50 [4]: 5.08 µM
- IC50 [5]: 4.47 µM
- IC50 [6]: 3.86 µM
- inhibition at 10 µM [7]: 90.2%
- inhibition at 10 µM [8]: 89%
- IC50 [9]: 7.03 µM

Structure (SMILES): CCN(CC)CCCOc1ccc(/C=C2\CCC/C(=C\c3ccc(OCCCBr)c(OC)c3)C2=O)cc1OC
- inhibition at 10 µM [1]: 85.3%
- inhibition at 10 µM [2]: 87%
- IC50 [3]: 15.5 µM
- IC50 [4]: 11.9 µM
- IC50 [5]: 4.65 µM
- IC50 [6]: 12.8 µM
- inhibition at 10 µM [7]: 92.3%
- inhibition at 10 µM [8]: 86.4%
- IC50 [9]: 14.1 µM
